Converted amounts (≈) assume the structure as drawn.
Columns and labels:
[1] = system: Nakaseomyces glabratus; assay: Antimicrobial activity against flucytosine, azole, and caspofungin resistant Candida glabrata bloodstream isolate 5 harboring FKS2 T1988C mutation and overexpressing CDR1 and CDR2 genes serially obtained from hematopoietic stem cell transplant recipient by Etest; format: functional
Method in brief: (§1)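 MICs by Etest following the strip maker's instructions, with C. parapsilosis ATCC 22019 as control strain. FLC, VRC and 5FC were interpreted by published CLSI criteria. For caspofungin a susceptibility breakpoint of ≤2 mg/liter was used. Isolates were serial C. glabrata blood-culture isolates from one patient, judged the same genotype by PCR of 8 microsatellite regions with fluorescent primers.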

[2] = system: Nakaseomyces glabratus; assay: Antimicrobial activity against flucytosine, azole, and caspofungin resistant Candida glabrata bloodstream isolate 2 harboring Fur1 G190D mutation serially obtained from hematopoietic stem cell transplant recipient by Etest
[3] = system: Nakaseomyces glabratus; assay: Antimicrobial activity against flucytosine, azole, and caspofungin resistant Candida glabrata bloodstream isolate 4 harboring FKS2 T1988C mutation and overexpressing CDR1 and CDR2 genes serially obtained from hematopoietic stem cell transplant recipient by Etest; format: functional; method in brief: as §1
[4] = system: Nakaseomyces glabratus; assay: Antimicrobial activity against flucytosine, azole, and caspofungin resistant Candida glabrata bloodstream isolate 3 harboring Fur1 G190D mutation serially obtained from hematopoietic stem cell transplant recipient by Etest
[5] = system: Nakaseomyces glabratus; assay: Antimicrobial activity against flucytosine, azole, and caspofungin resistant Candida glabrata bloodstream isolate 1 serially obtained from hematopoietic stem cell transplant recipient by Etest; format: functional; method in brief: as §1

C[C@@H]1[C@H](O)[C@@H](C)/C=C/C=C/C=C/C=C/C=C/C=C/C=C/[C@H](O[C@@H]2O[C@H](C)[C@@H](O)[C@H](N)[C@@H]2O)C[C@@H]2O[C@](O)(C[C@@H](O)C[C@@H](O)[C@H](O)CC[C@@H](O)C[C@@H](O)CC(=O)O[C@H]1C)C[C@H](O)[C@H]2C(=O)O [AMPHOTERICIN B]
MIC [1]: 0.75 µg/mL (≈ 0.812 µM) | MIC [2]: 2 µg/mL (≈ 2.16 µM) | MIC [3]: 0.75 µg/mL (≈ 0.812 µM) | MIC [4]: 0.75 µg/mL (≈ 0.812 µM)

CC[C@H](C)C[C@H](C)CCCCCCCCC(=O)N[C@H]1C[C@@H](O)[C@@H](NCCN)NC(=O)[C@@H]2[C@@H](O)CCN2C(=O)[C@H]([C@H](O)CCN)NC(=O)[C@H]([C@H](O)[C@@H](O)c2ccc(O)cc2)NC(=O)[C@@H]2C[C@@H](O)CN2C(=O)[C@H]([C@@H](C)O)NC1=O [CASPOFUNGIN]
MIC [1]: > 32 µg/mL | MIC [2]: 0.125 µg/mL (≈ 0.114 µM) | MIC [3]: > 32 µg/mL | MIC [5]: 0.19 µg/mL (≈ 0.174 µM) | MIC [4]: 0.125 µg/mL (≈ 0.114 µM)

OC(Cn1cncn1)(Cn1cncn1)c1ccc(F)cc1F [FLUCONAZOLE]
MIC [1]: > 256 µg/mL | MIC [2]: 2 µg/mL (≈ 6.53 µM) | MIC [3]: > 256 µg/mL | MIC [4]: 1 µg/mL (≈ 3.27 µM)

Nc1nc(=O)[nH]cc1F [FLUCYTOSINE]
MIC [1]: 0.004 µg/mL (≈ 0.031 µM) | MIC [2]: > 32 µg/mL | MIC [3]: 0.004 µg/mL (≈ 0.031 µM) | MIC [5]: 0.004 µg/mL (≈ 0.031 µM) | MIC [4]: > 32 µg/mL

C[C@@H](c1ncncc1F)[C@](O)(Cn1cncn1)c1ccc(F)cc1F [VORICONAZOLE]
MIC [1]: 16 µg/mL (≈ 45.8 µM) | MIC [2]: 0.125 µg/mL (≈ 0.358 µM) | MIC [3]: 12 µg/mL (≈ 34.4 µM) | MIC [5]: 0.25 µg/mL (≈ 0.716 µM) | MIC [4]: 0.047 µg/mL (≈ 0.135 µM)

From ChEMBL document CHEMBL1240383, “Acquisition of flucytosine, azole, and caspofungin resistance in Candida glabrata bloodstream isolates serially obtained from a hematopoietic stem cell transplant recipient” (2010)
